Measured values: ChEMBL document CHEMBL4414625, “Discovery of Second-Generation NLRP3 Inflammasome Inhibitors: Design, Synthesis, and Biological Characterization” (J Med Chem, 2019)
Activity calls are given as the source filed them. The rule behind the calls is not given here.

Legend:
Mus musculus [1] = experiment: Inhibition of LPS-induced serum IL-1beta production in C57BL/6 mouse at 10 mg/kg, ip pretreated before LPS challenge and measured after […] post LPS challenge by ELISA; assay type: functional, organism-based
Mus musculus [2] = experiment: Inhibition of LPS-induced serum TNFalpha production in C57BL/6 mouse at 10 mg/kg, ip pretreated before LPS challenge and measured after […] post LPS challenge by ELISA; assay type: functional, organism-based
Mus musculus [3] = experiment: Inhibition of LPS-induced serum IL-1beta production in nlrp3-/- C57BL/6 mouse at 10 mg/kg, ip pretreated before LPS challenge and measured after […] post LPS challenge by ELISA; assay type: functional, organism-based
[4] = Toxicity in human hCMEC/D3 cells assessed as reduction in cell viability at 20 uM; assay type: cell-based; conditions: hcmec/d3, 20 µM
Summary of the method: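 hCMEC/D3 cells (passage 25-35, EGM-2-based media) exposed to compound at 20 μM for 2 h; viability read by Live/Dead staining. Mean ± SEM from 3 independent experiments, ≥triplicates each.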

With `C#CCNS(=O)(=O)c1ccc(CCN(Cc2cc(Cl)ccc2OCCC)C(=O)Cc2ccsc2)cc1` the inhibition (Mus musculus [1]) was “Active”, the inhibition (Mus musculus [2]) was “inactive” and the inhibition (Mus musculus [3]) was “inactive”. For the same compound, the Activity [4] was “Non-Toxic”.
For `C#CCNS(=O)(=O)c1ccc(CCN(Cc2cc(Cl)ccc2OC)C(=O)C=C)cc1`, the inhibition (Mus musculus [1]) was “Active” and the inhibition (Mus musculus [2]) was “Active”.
For `CC(C)(O)c1coc(S(=O)(=O)NC(=O)Nc2c3c(cc4c2CCC4)CCC3)c1`, the inhibition (Mus musculus [1]) was “Active”.
